Laboratory results: ChEMBL document CHEMBL1143373, “Novel 6-methanesulfonamide-3,4-methylenedioxyphenyl-N-acylhydrazones: orally effective anti-inflammatory drug candidates” (Bioorg Med Chem, 2009)
Active and inactive are the calls of the source.

Tests used:
Rattus norvegicus [1] = assay: Antiinflammatory activity in Wistar rat assessed as inhibition of carrageenan-induced paw edema volume at 300 umol/kg, po administered 1 hrs prior to carrageenan challenge measured after 3 hrs; assay type: functional; parameters: scale not given: the % may be the effect or the level left
In short: (§1)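 Fasted Wistar rats of both sexes (150–200 g), given compound orally as a suspension in 5% arabic gum in saline. One hour later, 1% carrageenan (1 mg/paw) injected subplantar into one hind paw, saline into the other. Volumes measured by glass plethysmometer at 3 h. Edema taken as the carrageenan-minus-saline paw difference, expressed as % inhibition vs vehicle. n = 8–10.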

Mus musculus [2] = assay: Antinociceptive activity against formalin-induced pain in mouse assessed as inhibition of paw licking response during inflammatory phase at 300 umol/kg, po measured 15 to 30 mins after formalin injection; assay type: functional; parameters: scale not given: the % may be the effect or the level left
In short: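 Mice received 20 µL of 2.5% formalin subplantar in the hind paw. The inflammatory (second) phase was recorded 15–30 min after injection.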

Rattus norvegicus [3] = assay: Antiinflammatory activity in po dosed Wistar rat assessed as inhibition of carrageenan-induced paw edema volume administered 1 hrs prior to carrageenan challenge measured after 3 hrs; assay type: functional; in short: as §1
Rattus norvegicus [4] = assay: Antiinflammatory activity against arachidonic acid-induced ear edema in Wistar rat; assay type: functional, organism-based
Rattus norvegicus [5] = assay: Antihyperalgesic activity in Wistar rat assessed as inhibition of carrageenan-induced thermal hyperalgesia at 300 umol/kg, po by hotplate test; assay type: functional, organism-based
In short: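 Fasted Wistar rats of both sexes (150–200 g), dosed orally with 300 µmol/kg as a suspension in 5% arabic gum in saline (vehicle controls). Carrageenan 1% (1 mg/paw) injected subplantar 1 h later. Hot plate held at 51 °C, cut-off 20 s. Left hind paw withdrawal latency read at 0, 30, 60, 120, 180 and 240 min post-challenge. Hyperalgesia taken as the latency drop from time 0. n = 8 per group.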

Mus musculus [6] = assay: Antinociceptive activity in mouse assessed as inhibition of acetic acid-induced constrictions at 300 umol/kg, po; assay type: functional; parameters: scale not given: the % may be the effect or the level left
[7] = target: Prostaglandin G/H synthase 1 (Homo sapiens, UniProt P23219); assay: Inhibition of COX1 in human whole blood assessed as TXB2 production by enzyme immunoassay; assay type: tissue-based
Sequence of Prostaglandin G/H synthase 1 (P23219 whole entry): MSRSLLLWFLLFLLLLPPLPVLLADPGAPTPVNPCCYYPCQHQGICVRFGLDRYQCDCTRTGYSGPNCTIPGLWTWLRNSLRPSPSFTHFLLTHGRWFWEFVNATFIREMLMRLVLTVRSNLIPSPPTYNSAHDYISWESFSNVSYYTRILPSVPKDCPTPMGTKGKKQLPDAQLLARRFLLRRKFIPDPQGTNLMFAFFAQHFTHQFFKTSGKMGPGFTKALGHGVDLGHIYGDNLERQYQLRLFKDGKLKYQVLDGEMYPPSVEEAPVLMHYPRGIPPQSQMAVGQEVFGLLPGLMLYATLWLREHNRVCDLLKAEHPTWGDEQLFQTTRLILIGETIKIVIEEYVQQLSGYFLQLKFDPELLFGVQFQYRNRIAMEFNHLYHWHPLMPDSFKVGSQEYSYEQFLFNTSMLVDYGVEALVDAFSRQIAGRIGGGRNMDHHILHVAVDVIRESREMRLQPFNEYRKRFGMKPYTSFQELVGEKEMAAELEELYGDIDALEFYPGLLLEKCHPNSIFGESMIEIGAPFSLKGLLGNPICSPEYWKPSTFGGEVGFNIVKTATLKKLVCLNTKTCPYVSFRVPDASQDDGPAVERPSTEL

[8] = target: T1, Prostaglandin G/H synthase 2 (Homo sapiens, UniProt P35354); assay: Inhibition of COX2 in LPS-stimulated human whole blood assessed as TXB2 production by enzyme immunoassay; assay type: tissue-based
T1 sequence (P35354 whole entry): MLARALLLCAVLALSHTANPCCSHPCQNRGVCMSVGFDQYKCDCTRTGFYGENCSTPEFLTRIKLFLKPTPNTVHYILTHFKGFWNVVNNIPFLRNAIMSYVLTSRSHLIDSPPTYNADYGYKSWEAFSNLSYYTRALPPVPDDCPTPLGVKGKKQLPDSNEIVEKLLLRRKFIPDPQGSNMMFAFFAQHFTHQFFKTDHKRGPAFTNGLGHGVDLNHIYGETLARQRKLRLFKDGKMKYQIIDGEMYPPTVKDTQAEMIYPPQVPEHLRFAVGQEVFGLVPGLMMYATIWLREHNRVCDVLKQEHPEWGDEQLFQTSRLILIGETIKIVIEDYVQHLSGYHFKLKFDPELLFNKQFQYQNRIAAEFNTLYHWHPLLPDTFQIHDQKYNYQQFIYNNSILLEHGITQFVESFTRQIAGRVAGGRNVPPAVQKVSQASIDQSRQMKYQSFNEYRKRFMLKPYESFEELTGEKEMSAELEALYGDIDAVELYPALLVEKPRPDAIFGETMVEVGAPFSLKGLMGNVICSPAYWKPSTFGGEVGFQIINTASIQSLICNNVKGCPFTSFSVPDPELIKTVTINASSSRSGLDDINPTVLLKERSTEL

SMILES: CS(=O)(=O)Nc1cc2c(cc1C(=O)N/N=C/c1cccs1)OCO2
- Activity (Rattus norvegicus [1]): 36%

SMILES: CS(=O)(=O)Nc1ccc([N+](=O)[O-])cc1Oc1ccccc1 [NIMESULIDE]
- Activity (Rattus norvegicus [1]): 57.5%
- Activity (Mus musculus [2]): 58.5%

SMILES: O=C(N/N=C/c1cccs1)c1ccc2c(c1)OCO2
- Activity (Rattus norvegicus [1]): 29.7%

SMILES: CS(=O)(=O)Nc1cc2c(cc1C(=O)N/N=C/c1ccco1)OCO2
- Activity (Rattus norvegicus [1]): 37.9%

SMILES: CS(=O)(=O)Nc1cc2c(cc1C(=O)N/N=C/c1ccccc1)OCO2
- Activity (Rattus norvegicus [1]): 59.6%
- ED50 (Rattus norvegicus [3]): 97.8 µmol/kg
- Activity (Rattus norvegicus [4]): Active
- Activity (Rattus norvegicus [5]): Active
- Activity (Mus musculus [6]): 70%
- Activity (Mus musculus [2]): 48.7%
- IC50 [7]: 4.1 µM
- IC50 [8]: 10.2 µM
